pIC50, pKi: −log10 of the molar value. Calls of active or inactive are those of the source. The rule behind the calls is not given here.
Columns and labels:
[1] = target: Hyaluronidase (Bos taurus) (UniProt Q8SQG8+Q5E985); assay: Inhibition of bovine testes hyaluronidase using hyaluronic acid as substrate assessed as residual activity at 100 uM by nephelometric method relative to control; type: protein assay
In short: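 Hyaluronidase assayed nephelometrically per supplier-recommended protocol. Compounds added from DMSO stock (100 mM), DMSO ≤1% of total volume; activity expressed as percent of activity with DMSO alone.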

Saccharomyces cerevisiae [2] = assay: Uncompetitive inhibition of Saccharomyces cerevisiae alpha-glucosidase using pNPG as substrate at 0.17 to 100 uM by Dixon plot analysis
[3] = Uncompetitive inhibition of Saccharomyces cerevisiae alpha-glucosidase using pNPG as substrate by Cornish-Bowden plot analysis
Saccharomyces cerevisiae [4] = assay: Uncompetitive inhibition of Saccharomyces cerevisiae alpha-glucosidase using pNPG as substrate at 0.17 to 100 uM by Lineweaver-Burk plot analysis
[5] = Inhibition of Saccharomyces cerevisiae alpha-glucosidase using pNPG as substrate at 100 uM preincubated for 20 mins followed by substrate addition measured after 45 mins
In short: (§1)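 α-Glucosidase (0.175 U/ml) in water with compound (1 µL DMSO dilution) pre-incubated 20 min at 37 °C. Then added PBS (140 mM, pH 7.2), reduced glutathione (9 mM) and pNPG (0.9 mM). Incubated 45 min at 37 °C, read at 400 nm. % inhibition = (AC−AS)/AC×100 vs DMSO-only control. Triplicates with blanks.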

Saccharomyces cerevisiae [6] = assay: Inhibition of Saccharomyces cerevisiae alpha-glucosidase using pNPG as substrate assessed as residual activity at 100 uM preincubated for 20 mins followed by substrate addition measured after 45 mins relative to control; in short: as §1
[7] = tested on: beta-glucuronidase (Bos taurus); assay: Inhibition of bovine liver beta-glucuronidase using phenolphthalein beta-glucuronide as substrate assessed as residual activity measured liberation of phenolphthalein at 100 uM relative to control
Saccharomyces cerevisiae [8] = assay: Uncompetitive inhibition of Saccharomyces cerevisiae alpha-glucosidase using maltose as substrate assessed as ratio of Kik to Kiv at 2 uM
In short: (§2)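 Maltose as substrate in the α-glucosidase protocol (20 min preincubation with inhibitor at 37 °C, then substrate incubation at 37 °C). Reaction stopped at 95 °C for 3 min, and released glucose measured with an HK/G6P-DH glucose kit. Vmax and Km by Lineweaver-Burk; Kik/Kiv ratio per Yang et al.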

Saccharomyces cerevisiae [9] = assay: Uncompetitive inhibition of Saccharomyces cerevisiae alpha-glucosidase using pNPG as substrate assessed as ratio of Kik to Kiv at 4 uM
Saccharomyces cerevisiae [10] = assay: Uncompetitive inhibition of Saccharomyces cerevisiae alpha-glucosidase using pNPG as substrate assessed as ratio of Kik to Kiv at 2.4 uM
Saccharomyces cerevisiae [11] = assay: Uncompetitive inhibition of Saccharomyces cerevisiae alpha-glucosidase using pNPG as substrate assessed as ratio of Kik to Kiv at 2 uM
Saccharomyces cerevisiae [12] = assay: Uncompetitive inhibition of Saccharomyces cerevisiae alpha-glucosidase using maltose as substrate at 0.17 to 100 uM by Lineweaver-Burk plot analysis; in short: as §2
Saccharomyces cerevisiae [13] = assay: Uncompetitive inhibition of Saccharomyces cerevisiae alpha-glucosidase using pNPG as substrate assessed as ratio of Kik to Kiv at 8 uM
Saccharomyces cerevisiae [14] = assay: Uncompetitive inhibition of Saccharomyces cerevisiae alpha-glucosidase using maltose as substrate assessed as ratio of Kik to Kiv at 8 uM; in short: as §2
[15] = Uncompetitive inhibition of Saccharomyces cerevisiae alpha-glucosidase using maltose as substrate by Cornish-Bowden plot analysis
Saccharomyces cerevisiae [16] = assay: Uncompetitive inhibition of Saccharomyces cerevisiae alpha-glucosidase using maltose as substrate assessed as ratio of Kik to Kiv at 1.6 uM; in short: as §2
Saccharomyces cerevisiae [17] = assay: Uncompetitive inhibition of Saccharomyces cerevisiae alpha-glucosidase using maltose as substrate assessed as ratio of Kik to Kiv at 4 uM; in short: as §2
Saccharomyces cerevisiae [18] = assay: Uncompetitive inhibition of Saccharomyces cerevisiae alpha-glucosidase using maltose as substrate assessed as ratio of Kik to Kiv at 2.4 uM; in short: as §2
Saccharomyces cerevisiae [19] = assay: Uncompetitive inhibition of Saccharomyces cerevisiae alpha-glucosidase using maltose as substrate assessed as ratio of Kik to Kiv at 1.2 uM; in short: as §2
Saccharomyces cerevisiae [20] = assay: Uncompetitive inhibition of Saccharomyces cerevisiae alpha-glucosidase using pNPG as substrate assessed as ratio of Kik to Kiv at 1.6 uM
Saccharomyces cerevisiae [21] = assay: Uncompetitive inhibition of Saccharomyces cerevisiae alpha-glucosidase using maltose as substrate at 0.17 to 100 uM by Dixon plot analysis
Saccharomyces cerevisiae [22] = assay: Uncompetitive inhibition of Saccharomyces cerevisiae alpha-glucosidase using pNPG as substrate assessed as ratio of Kik to Kiv at 1.2 uM

For `O=C(O)C1=CC(O)CN(Cc2ccccn2)C1` (configuration not stated), the Activity [1] was 101%, the “Inhibition type (qualitative)” value (Saccharomyces cerevisiae [2]) was “Active” and the pKi [3] was 5.28. For the same molecule, the “uncompetitive inhibition (Lineweaver-Burk)” value (“uncompetitive inhibition” for short) (Saccharomyces cerevisiae [4]) was “Active”, the pIC50 [5] was 5.70 and the Activity (Saccharomyces cerevisiae [6]) was 2%. It also gave an Activity [7] of 103%.
With `O=C(O)C1=CC(O)CN(Cc2cc(=O)[nH]c(=O)[nH]2)C1` (configuration not stated) the Activity [1] was 100%, the “Inhibition type (qualitative)” value (Saccharomyces cerevisiae [2]) was “Active” and the pKi [3] was 4.90. The “uncompetitive inhibition” value (Saccharomyces cerevisiae [4]) was “Active”, the pIC50 [5] was 5.70 and the Activity (Saccharomyces cerevisiae [6]) was 3%. For the same molecule, the Activity [7] was 102%.
For `COC(=O)C1=CC(O)CN(Cc2cccnc2)C1` (configuration not stated), the Activity [1] was 99%, the Activity (Saccharomyces cerevisiae [6]) was 105% and the Activity [7] was 102%.
With `O=C(O)[C@H]1CN(Cc2cccnc2)CC[C@H]1O` the Activity [1] was 100%, the Activity (Saccharomyces cerevisiae [6]) was 97% and the Activity [7] was 104%.
Work on `COC(=O)C1=CC(O)CN(Cc2ccccn2)C1` (configuration not stated) yielded an Activity [1] of 100%, an Activity (Saccharomyces cerevisiae [6]) of 97% and an Activity [7] of 103%.
In the case of `O=C(O)C1=CC(O)CN(Cc2ccncc2)C1` (configuration not stated), the Activity [1] was 104%, the “Inhibition type (qualitative)” value (Saccharomyces cerevisiae [2]) was “Active” and the pKi [3] was 4.99. For the same molecule, the “uncompetitive inhibition” value (Saccharomyces cerevisiae [4]) was “Active”, the pIC50 [5] was 5.70 and the Activity (Saccharomyces cerevisiae [6]) was 3%. The Activity [7] was 103%.
With `O=C(O)C1=CC(O)CN(Cc2ccccc2)C1` (configuration not stated) the Activity [1] was 101%, the Activity (Saccharomyces cerevisiae [6]) was 95% and the Activity [7] was 97%.
Work on `O=C(O)[C@H]1CN(Cc2ccccc2)CC[C@H]1O` yielded an Activity [1] of 100%, an Activity (Saccharomyces cerevisiae [6]) of 82% and an Activity [7] of 102%.
In the case of `COC(=O)C1=CC(O)CN(Cc2ccccc2)C1` (configuration not stated), the Activity [1] was 99%, the Activity (Saccharomyces cerevisiae [6]) was 92% and the Activity [7] was 93%.
For `COC(=O)C1=CC(O)CN(Cc2cc(=O)[nH]c(=O)[nH]2)C1` (configuration not stated), the Activity [1] was 100%, the Activity (Saccharomyces cerevisiae [6]) was 95% and the Activity [7] was 97%.
Work on `O=C(O)[C@H]1CN(Cc2ccncc2)CC[C@H]1O` yielded an Activity [1] of 100%, an Activity (Saccharomyces cerevisiae [6]) of 85% and an Activity [7] of 108%.
`O=C(O)C1=CCCN(Cc2nc3ccccc3[nH]2)C1` showed an Activity [1] of 100%, an Activity (Saccharomyces cerevisiae [6]) of 93% and an Activity [7] of 100%.
With `O=C(O)[C@H]1CN(Cc2ccccn2)CC[C@H]1O` the Activity [1] was 100%, the Activity (Saccharomyces cerevisiae [6]) was 95% and the Activity [7] was 103%.
Molecule `O=C(O)C1=CC(O)CN(Cc2cccnc2)C1` (configuration not stated) has a Ratio (Saccharomyces cerevisiae [8]) of 1.09, a Ratio (Saccharomyces cerevisiae [9]) of 1.49 and an Activity [1] of 102%. The Ratio (Saccharomyces cerevisiae [10]) was 1.25, the Ratio (Saccharomyces cerevisiae [11]) was 0.998 and the inhibition (Saccharomyces cerevisiae [12]) was “Active”. The “Inhibition type (qualitative)” value (Saccharomyces cerevisiae [2]) was “Active”, the Ratio (Saccharomyces cerevisiae [13]) was 1.72 and the pKi [3] was 5.92. The “uncompetitive inhibition” value (Saccharomyces cerevisiae [4]) was “Active”, the pIC50 [5] was 5.63 and the Ratio (Saccharomyces cerevisiae [14]) was 1.47. The Activity (Saccharomyces cerevisiae [6]) was 2%, the pKi [15] was 6.10 and the Ratio (Saccharomyces cerevisiae [16]) was 1.04. The Ratio (Saccharomyces cerevisiae [17]) was 1.2, the Ratio (Saccharomyces cerevisiae [18]) was 1.07 and the Ratio (Saccharomyces cerevisiae [19]) was 1.05. For the same molecule, the Ratio (Saccharomyces cerevisiae [20]) was 1.09, the Activity [7] was 100% and the inhibition (Saccharomyces cerevisiae [21]) was “Active”. For the same molecule, the Ratio (Saccharomyces cerevisiae [22]) was 1.03.
Work on `O=C(O)C1=CCCN(Cc2cc(=O)[nH]c(=O)[nH]2)C1` yielded an Activity [1] of 102%, an Activity (Saccharomyces cerevisiae [6]) of 97% and an Activity [7] of 100%.
Work on `CCOC(=O)C1CN(Cc2ccccc2)CCC1O` (mixture of isomers) yielded an Activity [1] of 103%, an Activity (Saccharomyces cerevisiae [6]) of 100% and an Activity [7] of 95%.
For `O=C(O)C1=CCCN(Cc2ccccn2)C1`, the Activity [1] was 101%, the Activity (Saccharomyces cerevisiae [6]) was 95% and the Activity [7] was 96%.
Work on `O=C(O)C1=CCCN(Cc2cccnc2)C1` yielded an Activity [1] of 99%, an Activity (Saccharomyces cerevisiae [6]) of 102% and an Activity [7] of 102%.
With `O=C(O)C1=CCCN(Cc2ccncc2)C1` the Activity [1] was 99%, the Activity (Saccharomyces cerevisiae [6]) was 99% and the Activity [7] was 95%.
In the case of `O=C(O)C1=CCCN(Cc2ccccc2)C1`, the Activity [1] was 100%, the Activity (Saccharomyces cerevisiae [6]) was 97% and the Activity [7] was 89%.
`CCOC(=O)N1C=C(C(=O)OC)CCC1` gave an Activity [1] of 100%, an Activity (Saccharomyces cerevisiae [6]) of 109% and an Activity [7] of 96%.
For `COC(=O)C1=CC(O)CN(Cc2ccncc2)C1` (configuration not stated), the Activity [1] was 99%, the Activity (Saccharomyces cerevisiae [6]) was 94% and the Activity [7] was 105%.

— ChEMBL document CHEMBL2417376, “N-Heteroarylmethyl-5-hydroxy-1,2,5,6-tetrahydropyridine-3-carboxylic acid a novel scaffold for the design of uncompetitive α-glucosidase inhibitors” (Bioorg Med Chem, 2013)
